Laboratory results as given in ChEMBL document CHEMBL1151817, “Steroids from an Australian sponge Psammoclema sp” (J Nat Prod, 2009).
Activity calls are given as the source filed them. The rule behind the calls is not given here.

Legend:
[1] = (§1) Inhibition of dynamin 1 GTPase activity in sheep brain peripheral membrane by microplate spectrophotometry; format: cell membranes, Ovis aries
Summary of the method: (§2)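 Sheep brain dynamin I, affinity-purified on GST-Amph2-SH3, used at 20 nM. Sample preincubated 12 min at 37 °C with 0.3 mM GTP in Tris pH 7.5 buffer containing Mg2+, Tween 80 and protease inhibitors. Enzyme then added; 30 min at 37 °C with shaking; phosphatidylserine liposome stimulation. Stopped with EDTA; malachite green phosphate readout at 650 nm against phosphate standard curve.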

HT-29 = assay: Cytotoxicity against human HT-29 cells after 72 hrs by MTT assay; format: functional; details: HT-29, 72 h
Summary of the method: (§3)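 ATCC lines grown in DMEM with 10% FBS, glutamine, antibiotics, 37 °C, 5% CO2; 2000–3000 cells/well plated, compound added 24 h later during log growth. Eight concentrations, 0.25–50 μM (from 20 mM DMSO stock), 72 h exposure; MTT absorbance at 540 nm. GI50 = concentration giving 50% growth inhibition versus untreated cells; duplicate wells, two separate experiments.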

MCF7 = assay: Cytotoxicity against human MCF7 cells after 72 hrs by MTT assay; format: functional; details: MCF7, 72 h; summary of the method: as §3
A2780 = assay: Cytotoxicity against human A2780 cells after 72 hrs by MTT assay; format: functional; details: A2780, 72 h; summary of the method: as §3
DU-145 = assay: Cytotoxicity against human DU145 cells after 72 hrs by MTT assay; format: functional; details: DU-145, 72 h; summary of the method: as §3
Ovis aries = organism: Ovis aries; assay: as §1; format: cell membranes; summary of the method: as §2

| IC50 [1] [µM] | Activity (Ovis aries) | SMILES | GI50 (HT-29) [µM] | GI50 (MCF7) [µM] | GI50 (A2780) [µM] | GI50 (DU-145) [µM] |
| --- | --- | --- | --- | --- | --- | --- |
| > 300 |  | C=C(C)C(CC)CCC(C)C1C(O)CC2C3CCC4CC(O)CCC4(C)C3CC(O)C21C (stereo not given) | 7.1 | 10 | 11 | 13 |
|  | inactive | CC(C)C(C)/C=C/C(C)C1C(O)CC2C3CCC4CC(O)CCC4(C)C3CC(O)C21C (stereo not given) | 7 | 17 | 10 | 27 |
|  | inactive | C=C(CCC(C)C1C(O)CC2C3CCC4CC(O)CCC4(C)C3CC(O)C21C)C(C)C (stereo not given) | 18 | 18 | 19 | 27 |
|  | inactive | CC(C)CCCC(C)C1C(O)CC2C3CCC4CC(O)CCC4(C)C3CC(O)C21C (stereo not given) | 5 | 5.5 | 5.4 | 6.7 |
